Measurements as given in paper PMC8301581 (Clinical and Translational Science, 2021).
Structures can show the parent of a compound that is named as a salt.

Assays:
[1] = test system: CEM; type: cell-based, human; conditions: CEM ALL cell line; α greater than zero = synergy, less than zero = antagonism
Method in brief: (§1)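 Cells were grown in RPMI-1640 with 2 mM glutamine and 10% FBS at 37°C, 5% CO₂, and were STR-authenticated and mycoplasma-negative. Mid-log-phase cells were exposed to serial dilutions of the drugs, alone or combined, then read by a modified MTT assay after 3 days. Interaction α (positive = synergy, negative = antagonism) was estimated by modified response surface modeling relative to additivity.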

[2] = test system: NALM6; type: cell-based, human; conditions: NALM6 ALL cell line; α greater than zero = synergy, less than zero = antagonism
Method in brief: as §1

[3] = test system: hiPSC‐derived neurons; type: cell-based, human; conditions: negative α = antagonism
Method in brief: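 After drug treatment, hiPSC-derived neurons were stained with 5 µg/ml Hoechst 33342 and 10 µg/ml Calcein AM for 10 min at room temperature. Cells were imaged at 10×, with at least 1000 cells per condition in each of five independent experiments. Per-cell values were collected for total neurite outgrowth, number of processes and number of branches. Combination α came from response surface modeling against an additive model.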

[4] = test system: hiPSC‐derived neurons; type: cell-based, human; conditions: 72 h, negative α = antagonism
Method in brief: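 Human iPSC-derived peripheral neurons (>90% pure; βIII-tubulin, MAP-2, peripherin and vGLUT2 positive; three lots) were kept per the supplier's protocol. Viability was read as ATP by CellTiter-Glo 2.0 at 72 h after drug treatment. Combination responses were fitted by modified response surface modeling. α is the interaction term versus the additive model: positive means synergy, negative means antagonism.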

[5] = In vivo pharmacokinetic studies in mice; conditions: for total plasma concentrations: mice, VCR 0.1 mg/kg intraperitoneal and DIP 200 mg/kg p.o.; for clearance: male, C57BL/6, mouse, plasma, intraperitoneal
[6] = test system: C57BL/6 J mice; assay: Mouse neurotoxicity assessment: mechanical allodynia; type: in vivo
[7] = test system: phospho‐histone H3 (Ser10); assay: Western blot of phospho‐histone H3; type: cell-based, human; conditions: CEM, vincristine 2 nM for 24 h with increasing concentrations of DIP
[8] = test system: phospho‐histone H3 (Ser10); assay: Western blot of phospho‐histone H3; type: cell-based, human; conditions: NALM6, vincristine 2 nM for 24 h with increasing concentrations of DIP
[9] = test system: SORORIN; assay: Western blot of SORORIN protein level; type: cell-based, human; conditions: CEM, G2 synchronized cells, highest concentration of DIP 10 µM
[10] = test system: SORORIN; assay: Western blot of SORORIN protein level; type: cell-based, human; conditions: NALM6, G2 synchronized cells, highest concentration of DIP 10 µM
[11] = clinical studies; cited from earlier work
[12] = test system: CEM leukemia cells; assay: Survival of NSG mice inoculated with human CEM leukemia cells; type: in vivo; conditions: once a week, 0.3mg/kg vincristine, p value <0.001
[13] = cited from earlier work

SMILES | CEM α (drug‐drug interaction between vincristine and second drug) [1] | NALM6 α (drug‐drug interaction between vincristine and second drug) [2] | Branches α (drug‐drug interaction between vincristine and second drug) [3] | Outgrowth α (drug‐drug interaction between vincristine and second drug) [3] | Processes α (drug‐drug interaction between vincristine and second drug) [3] | Viability α (drug‐drug interaction between vincristine and second drug) [4] | total plasma concentrations [5] | paw withdrawal response, DIP administered with VCR versus VCR alone ([6]; mice, DIP oral gavage with VCR intraperitoneal, day 1 to day 10) | phospho‐histone H3 (Ser10) levels [7] | phospho‐histone H3 (Ser10) levels [8] | SORORIN protein levels [9] | SORORIN protein levels [10] | plasma concentrations reported clinically [11] | clearance [5] [mL/min/kg] | clearance ([5]; 0.1 mg/kg) [mL/min/kg] | paw withdrawal responses ([6]; mice receiving VCR alone) | survival of mice, VCR and vehicle versus controls [12] | plasma protein binding [13]
OCCN(CCO)c1nc(N2CCCCC2)c2nc(N(CCO)CCO)nc(N3CCCCC3)c2n1 [Dipyridamole] | 11.6 | 4.45 | −3.43 | −1.98 | −1.75 | −3.7 | ≤ 5000 ng/mL | significantly lowered | dose‐dependent increase | dose‐dependent increase | lowest level of SORORIN protein | lowest level of SORORIN protein | ≤ 6000 ng/mL | – | – | – | – | –
OCCOCCN1CCN(C2=Nc3ccccc3Sc3ccccc32)CC1 [Quetiapine fumarate] | 0.787 | 2.33 | −2.29 | −1.67 | −1.25 | −0.007 | – | – | – | – | – | – | – | – | – | – | – | –
CCOC(=O)c1ccc(C#Cc2ccc3c(c2)C(C)(C)CCS3)nc1 [Tazarotene] | 0.945 | 1.42 | −1.16 | −1.63 | −1.59 | −0.72 | – | – | – | – | – | – | – | – | – | – | – | –
CC[C@]1(O)C[C@H]2CN(CCc3c([nH]c4ccccc34)[C@@](C(=O)OC)(c3cc4c(cc3OC)N(C=O)[C@H]3[C@@](O)(C(=O)OC)[C@H](OC(C)=O)[C@]5(CC)C=CCN6CC[C@]43[C@@H]65)C2)C1 [VCR, Vincristine] | – | – | – | – | – | – | up to 10 ng/ml | – | – | – | – | – | up to 31.2 ng/ml | 81.3 | 99.3 | significant increase | significantly prolonged survival | around 75%
